Test results as given in ChEMBL document CHEMBL3992505, “Optimization of substituted imidazobenzodiazepines as novel asthma treatments” (Eur J Med Chem, 2017).

Tests used:
[1] = (§1) Half life in mouse liver microsomes at 10 uM by LC-MS/MS analysis; type: ADME, microsome; conditions: liver microsomes
[2] = Half life in human liver microsomes at 10 uM by LC-MS/MS analysis; type: ADME, microsome
[3] = Cytotoxicity in HEK293 cells after 48 hrs by Cell-titer Glo reagent based assay; conditions: human, read-out: LD50
In short: (§2)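 Cells (HEK293, HepG2 or BEAS2B) exposed to compounds at a range of concentrations for 48 h; viability read by Cell-Titer Glo luminescence. Normalized to DMSO (negative) and 3-dibutylamino-1-(4-hexyl-phenyl)-propan-1-one at 150 μM final in DMSO (positive).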

Liver [4] = experiment: Metabolic stability in human liver microsomes assessed as compound remaining at 10 uM after 1 hr by LC-MS/MS analysis; type: ADME, microsome
In short: (§3)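 Compound stability was measured in human or mouse liver microsomes as percent remaining after 1 h. Data came from two independent experiments, each run in triplicate.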

[5] = Cytotoxicity in human HepG2 cells after 48 hrs by Cell-titer Glo reagent based assay; conditions: read-out: LD50; in short: as §2
[6] = Cytotoxicity in human BEAS2B cells after 48 hrs by Cell-titer Glo reagent based assay; design: species or system BEAS-2B; conditions: read-out: LD50; in short: as §2
Liver [7] = experiment: Metabolic stability in mouse liver microsomes assessed as compound remaining at 10 uM after 1 hr by LC-MS/MS analysis; type: ADME, microsome; in short: as §3
Liver [8] = experiment: as §1; type: ADME, microsome; conditions: microsomes, 10 µM
Mus musculus [9] = experiment: Neurotoxicity in Swiss Webster mouse assessed as induction of senorimotor impairment at 15 mg/kg administered 10 mins prior to testing and measured for 3 mins at 10 to 60 mins after drug administration by rotarod method; type: toxicity, organism-based; conditions: in vivo
Mus musculus [10] = experiment: Neurotoxicity in Swiss Webster mouse assessed as induction of senorimotor impairment at 40 mg/kg, ip administered 10 mins prior to testing and measured for 3 mins at 10 to 60 mins after drug administration by rotarod method; type: toxicity, organism-based; conditions: in vivo
In short: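 Swiss Webster mice, pre-trained at 15 rpm until they held on for 3 min at three consecutive sessions, were given a single i.p. dose of 40 mg/kg in 10% DMSO/40% propylene glycol/50% PBS. Rotarod at 15 rpm for 3 min at 10, 30 and 60 min after dosing. Falls before 3 min scored as fail, with time of fall recorded. N = 10, mean ± SEM. Vehicle and diazepam 5 mg/kg i.p. controls. Mice rested 2–3 days between doses.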

[11] = Solubility of the compound in 50% PBS/40% propylene glycol/10% DMSO at 10 uM; type: physicochemical; conditions: buffer
[12] = Solubility of the compound in PBS/1% DMSO at 10 uM; type: physicochemical; conditions: buffer
In short: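 Solubility was judged at 10 μM in PBS containing 1% DMSO.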

SMILES | half-life at 10 µM [1] [h] | half-life at 10 µM [2] [h] | CC50 at 48 h [3] [µM] | Stability (Liver [4]) [%] | CC50 at 48 h [5] [µM] | CC50 at 48 h [6] [µM] | Stability (Liver [7]) [%] | t1/2 (Liver [8]) [h] | Activity (Mus musculus [9]) | Activity (Mus musculus [10]) | solubility [11] | solubility [12]
CC(C)(C)OC(=O)c1ncn2c1[C@@H]1CCCN1C(=O)c1cc(O)ccc1-2 | 0.96 | 9.65 | > 400 | 90.6 | > 400 | > 400 | 46.6 |  |  |  |  | 
[2H]C([2H])([2H])Oc1ccc2c(c1)C(=O)N1CCC[C@H]1c1c(C(=O)NC3CC3)ncn1-2 |  | 30 | > 200 | 88.1 | > 400 | > 400 | 94.1 | 0.295 |  |  |  | 
COc1ccc2c(c1)C(=O)N1CCC[C@H]1c1c(C(=O)O)ncn1-2 | 1.22 | 1.33 | > 400 | 56.1 | > 400 | > 400 | 52.9 |  |  |  |  | 
COc1ccc2c(c1)C(=O)N1CCC[C@H]1c1c(C(=O)OC(C)(C)C)ncn1-2 | 0.402 | 11.9 | > 100 | 92.1 | > 400 | > 200 | 16.2 |  | Toxic |  |  | 
CCOC(=O)c1ncn2c1[C@@H]1CCCN1C(=O)c1cc(O)ccc1-2 | 9 | 11 | > 400 | 91.7 | > 400 | > 400 | 91.1 |  |  | Non-Toxic |  | 
[2H]C([2H])([2H])Oc1ccc2c(c1)C(=O)N1CCC[C@H]1c1c(C(=O)N(C)C)ncn1-2 | 24.7 | 13.3 | > 400 | 96.3 | > 400 | > 400 | 83.1 |  |  | Non-Toxic |  | 
[2H]C([2H])([2H])Oc1ccc2c(c1)C(=O)N1CCC[C@H]1c1c(C(=O)OCC(C)C)ncn1-2 | 0.448 | 3.35 | > 100 | 78.7 | > 200 | > 200 | 22.4 |  |  | Toxic |  | 
COC(=O)c1ncn2c1[C@@H]1CCCN1C(=O)c1cc(OC)ccc1-2 | 2.15 | 11.1 | > 400 | 89.7 | > 400 | > 400 | 70.3 |  |  |  |  | 
[2H]C([2H])([2H])Oc1ccc2c(c1)C(=O)N1CCC[C@H]1c1c(C(=O)OC(C)(C)C)ncn1-2 | 0.428 | 16.9 | > 100 | 91.9 | > 400 | > 200 | 17.6 |  |  |  |  | 
[2H]C([2H])([2H])Oc1ccc2c(c1)C(=O)N1CCC[C@H]1c1c(C(=O)OC(C(F)(F)F)C(F)(F)F)ncn1-2 | 1.82 | 3.4 | > 200 | 77.1 | > 400 | > 400 | 62.5 |  |  |  | Insoluble | 
CCOC(=O)c1ncn2c1[C@@H]1CCCN1C(=O)c1cc(OC)ccc1-2 | 5.3 |  | > 400 | 99.1 | > 400 | > 400 | 85.4 |  |  |  |  | 
COc1ccc2c(c1)C(=O)N1CCC[C@H]1c1c(C(=O)NC3CC3)ncn1-2 |  | 13.1 | > 200 | 79.9 | > 400 | > 400 | 91.3 | 0.222 |  |  |  | 
CCSC(=O)c1ncn2c1[C@@H]1CCCN1C(=O)c1cc(OC)ccc1-2 |  |  | > 100 |  | > 100 | > 100 |  |  |  |  | Insoluble | Insoluble
CCNC(=O)c1ncn2c1[C@@H]1CCCN1C(=O)c1cc(OC)ccc1-2 |  | 12.2 | > 400 | 90.7 | > 400 | > 400 | 50.1 | 4.72 |  |  |  | 
[2H]C([2H])([2H])Oc1ccc2c(c1)C(=O)N1CCC[C@H]1c1c(C(=O)NCC)ncn1-2 | 4.55 | 21.3 | > 400 | 93.5 | > 400 | > 400 | 94.8 |  |  | Non-Toxic |  | 
COc1ccc2c(c1)C(=O)N1CCC[C@H]1c1c(C(=O)SC(C)(C)C)ncn1-2 |  |  | 18.8 |  | > 100 | > 100 |  |  |  |  | Insoluble | Insoluble
[2H]C([2H])([2H])Oc1ccc2c(c1)C(=O)N1CCC[C@H]1c1c(C(=O)OC)ncn1-2 | 4.75 | 16.3 | > 400 | 92.9 | > 400 | > 400 | 85.9 |  |  | Toxic |  | 
[2H]C([2H])([2H])Oc1ccc2c(c1)C(=O)N1CCC[C@H]1c1c(C(=O)SCC)ncn1-2 |  |  | > 100 |  | > 100 | > 100 |  |  |  |  | Insoluble | Insoluble
[2H]C([2H])([2H])Oc1ccc2c(c1)C(=O)N1CCC[C@H]1c1c(C(=O)SC(C)(C)C)ncn1-2 |  |  | 16.8 |  | > 100 | > 100 |  |  |  |  |  | Insoluble
[2H]C([2H])([2H])Oc1ccc2c(c1)C(=O)N1CCC[C@H]1c1c(C(=O)OCC)ncn1-2 | 5.85 | 14 | > 400 | 92.8 | > 400 | > 400 | 85.5 |  |  |  |  | 
COc1ccc2c(c1)C(=O)N1CCC[C@H]1c1c(C(=O)OCC(C)C)ncn1-2 | 0.325 | 2.82 | > 100 | 77.8 | > 200 | > 200 | 13.4 |  |  |  | Insoluble | 
COc1ccc2c(c1)C(=O)N1CCC[C@H]1c1c(C(=O)NC(C)(C)C)ncn1-2 |  | 3.23 | > 200 | 92.8 | > 400 | > 400 | 4.2 | 10.4 |  |  |  | 
[2H]C([2H])([2H])Oc1ccc2c(c1)C(=O)N1CCC[C@H]1c1c(C(=O)NC)ncn1-2 | 1.29 | 23.9 | > 100 | 94.9 | > 400 | > 400 | 56.8 |  |  |  |  | 
[2H]C([2H])([2H])Oc1ccc2c(c1)C(=O)N1CCC[C@H]1c1c(C(=O)O)ncn1-2 | 4.71 | 5.6 | > 400 | 84.6 | > 400 | > 400 | 84.6 |  |  | Non-Toxic |  | 
[2H]C([2H])([2H])Oc1ccc2c(c1)C(=O)N1CCC[C@H]1c1c(C(=O)NC(C)(C)C)ncn1-2 |  | 7.15 | > 200 | 95.6 | > 400 | > 400 | 9.4 | 21.5 |  | Toxic |  | 
COc1ccc2c(c1)C(=O)N1CCC[C@H]1c1c(C(=O)OC(C(F)(F)F)C(F)(F)F)ncn1-2 |  |  | > 200 |  | > 400 | > 400 |  |  |  |  | Insoluble | Insoluble
CNC(=O)c1ncn2c1[C@@H]1CCCN1C(=O)c1cc(OC)ccc1-2 | 1.08 | 16.3 | > 100 | 93.8 | > 400 | > 400 | 54.3 |  |  | Toxic |  | 
